Measured values from ChEMBL document CHEMBL3244258, “Derivatives of tetrahydro-1,4-benzodiazepines as potential antihypertensive agents” (1977).

Key:
[1] = system: Rattus norvegicus; assay: Antihypertensive activity in pithed rat assessed as change in phenylephrine-induced systemic pressor response at 10 mg/kg, iv in presence of 4 mg/kg phenylephrine; format: functional
In short: (§1)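 Ether-anesthetized, artificially respired rats pretreated with atropine 1 mg/kg and d-tubocurarine chloride 1 mg/kg. Carotid arterial pressure recorded; drugs given into the jugular vein. Pressor responses to iv phenylephrine measured before and after one or more iv doses of test compound. Reported as percent change in response.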

[2] = system: Rattus norvegicus; assay: Antihypertensive activity in pithed rat assessed as change in sympathetic outflow activation-induced systemic pressor response at 30 mg/kg, iv at 5 Hz frequency; format: functional
In short: (§2)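 Pithed-rat preparation under ether anesthesia with artificial respiration, pretreated with atropine 1 mg/kg and d-tubocurarine chloride 1 mg/kg. Sympathetic outflow activated electrically at 2.5, 5 or 10 Hz. Carotid pressure responses taken before and after one or more test doses given via jugular vein. Reported as percent change in pressor response.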

[3] = system: Rattus norvegicus; assay: Antihypertensive activity in left kidney ligation and contralateral nephrectomy-induced hypertensive Sprague-Dawley rat model assessed as change in systolic blood pressure at 75 mg/kg, po administered via stomach tube; format: functional, Artery
In short: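 Conscious female rats made hypertensive by figure-8 ligature of left kidney, contralateral nephrectomy 1 week later. Dosed orally by stomach tube. Systolic pressure measured at the tail with occluding and sensing cuffs and a pressure transducer, before dosing and 1.5 and 4 h after. Values are group means of 4 or 8 rats.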

[4] = system: Rattus norvegicus; assay: Antihypertensive activity in pithed rat assessed as change in sympathetic outflow activation-induced systemic pressor response at 30 mg/kg, iv at 10 Hz frequency; format: functional; in short: as §2
[5] = system: Rattus norvegicus; assay: Antihypertensive activity in pithed rat assessed as change in phenylephrine-induced systemic pressor response at 30 mg/kg, iv in presence of 2 mg/kg phenylephrine; format: functional; in short: as §1
[6] = system: Rattus norvegicus; assay: Antihypertensive activity in pithed rat assessed as change in sympathetic outflow activation-induced systemic pressor response at 30 mg/kg, iv at 2.5 Hz frequency; format: functional; in short: as §2
[7] = system: Rattus norvegicus; assay: Antihypertensive activity in pithed rat assessed as change in phenylephrine-induced systemic pressor response at 10 mg/kg, iv in presence of 2 mg/kg phenylephrine; format: functional; in short: as §1
[8] = system: Rattus norvegicus; assay: Antihypertensive activity in pithed rat assessed as change in sympathetic outflow activation-induced systemic pressor response at 10 mg/kg, iv at 10 Hz frequency; format: functional; in short: as §2
[9] = system: Rattus norvegicus; assay: Antihypertensive activity in pithed rat assessed as change in phenylephrine-induced systemic pressor response at 30 mg/kg, iv in presence of 4 mg/kg phenylephrine; format: functional; in short: as §1
[10] = system: Rattus norvegicus; assay: Antihypertensive activity in pithed rat assessed as change in sympathetic outflow activation-induced systemic pressor response at 10 mg/kg, iv at 5 Hz frequency; format: functional; in short: as §2
[11] = system: Rattus norvegicus; assay: Antihypertensive activity in pithed rat assessed as change in sympathetic outflow activation-induced systemic pressor response at 10 mg/kg, iv at 2.5 Hz frequency; format: functional; in short: as §2
[12] = system: Rattus norvegicus; assay: Antihypertensive activity in pithed rat assessed as change in sympathetic outflow activation-induced systemic pressor response at 5 mg/kg, iv at 2.5 Hz frequency; format: functional; in short: as §2
[13] = system: Rattus norvegicus; assay: Antihypertensive activity in pithed rat assessed as change in sympathetic outflow activation-induced systemic pressor response at 1 mg/kg, iv at 5 Hz frequency; format: functional; in short: as §2
[14] = system: Rattus norvegicus; assay: Antihypertensive activity in pithed rat assessed as change in sympathetic outflow activation-induced systemic pressor response at 5 mg/kg, iv at 5 Hz frequency; format: functional; in short: as §2
[15] = system: Rattus norvegicus; assay: Antihypertensive activity in pithed rat assessed as change in phenylephrine-induced systemic pressor response at 1 mg/kg, iv in presence of 2 mg/kg phenylephrine; format: functional; in short: as §1
[16] = system: Rattus norvegicus; assay: Antihypertensive activity in pithed rat assessed as change in sympathetic outflow activation-induced systemic pressor response at 1 mg/kg, iv at 10 Hz frequency; format: functional; in short: as §2
[17] = system: Rattus norvegicus; assay: Antihypertensive activity in pithed rat assessed as change in phenylephrine-induced systemic pressor response at 5 mg/kg, iv in presence of 2 mg/kg phenylephrine; format: functional; in short: as §1
[18] = system: Rattus norvegicus; assay: Antihypertensive activity in pithed rat assessed as change in sympathetic outflow activation-induced systemic pressor response at 5 mg/kg, iv at 10 Hz frequency; format: functional; in short: as §2
[19] = system: Rattus norvegicus; assay: Antihypertensive activity in pithed rat assessed as change in sympathetic outflow activation-induced systemic pressor response at 1 mg/kg, iv at 2.5 Hz frequency; format: functional; in short: as §2
[20] = system: Rattus norvegicus; assay: Antihypertensive activity in pithed rat assessed as change in phenylephrine-induced systemic pressor response at 5 mg/kg, iv in presence of 4 mg/kg phenylephrine; format: functional; in short: as §1
[21] = system: Rattus norvegicus; assay: Antihypertensive activity in pithed rat assessed as change in phenylephrine-induced systemic pressor response at 1 mg/kg, iv in presence of 4 mg/kg phenylephrine; format: functional; in short: as §1
[22] = system: Rattus norvegicus; assay: Antihypertensive activity in pithed rat assessed as change in sympathetic outflow activation-induced systemic pressor response at 20 mg/kg, iv at 5 Hz frequency; format: functional; in short: as §2
[23] = system: Rattus norvegicus; assay: Antihypertensive activity in pithed rat assessed as change in phenylephrine-induced systemic pressor response at 20 mg/kg, iv in presence of 4 mg/kg phenylephrine; format: functional; in short: as §1
[24] = system: Rattus norvegicus; assay: Antihypertensive activity in pithed rat assessed as change in sympathetic outflow activation-induced systemic pressor response at 40 mg/kg, iv at 10 Hz frequency; format: functional; in short: as §2
[25] = system: Rattus norvegicus; assay: Antihypertensive activity in pithed rat assessed as change in sympathetic outflow activation-induced systemic pressor response at 20 mg/kg, iv at 10 Hz frequency; format: functional; in short: as §2
[26] = system: Rattus norvegicus; assay: Antihypertensive activity in pithed rat assessed as change in sympathetic outflow activation-induced systemic pressor response at 40 mg/kg, iv at 2.5 Hz frequency; format: functional; in short: as §2
[27] = system: Rattus norvegicus; assay: Antihypertensive activity in pithed rat assessed as change in phenylephrine-induced systemic pressor response at 20 mg/kg, iv in presence of 2 mg/kg phenylephrine; format: functional; in short: as §1
[28] = system: Rattus norvegicus; assay: Antihypertensive activity in pithed rat assessed as change in sympathetic outflow activation-induced systemic pressor response at 40 mg/kg, iv at 5 Hz frequency; format: functional; in short: as §2
[29] = system: Rattus norvegicus; assay: Antihypertensive activity in pithed rat assessed as change in phenylephrine-induced systemic pressor response at 40 mg/kg, iv in presence of 4 mg/kg phenylephrine; format: functional; in short: as §1
[30] = system: Rattus norvegicus; assay: Antihypertensive activity in pithed rat assessed as change in phenylephrine-induced systemic pressor response at 40 mg/kg, iv in presence of 2 mg/kg phenylephrine; format: functional; in short: as §1
[31] = system: Rattus norvegicus; assay: Antihypertensive activity in pithed rat assessed as change in sympathetic outflow activation-induced systemic pressor response at 20 mg/kg, iv at 2.5 Hz frequency; format: functional; in short: as §2
[32] = system: Rattus norvegicus; assay: Antihypertensive activity in pithed rat assessed as change in sympathetic outflow activation-induced systemic pressor response at 15 mg/kg, iv at 2.5 Hz frequency; format: functional; in short: as §2
[33] = system: Rattus norvegicus; assay: Antihypertensive activity in pithed rat assessed as change in sympathetic outflow activation-induced systemic pressor response at 15 mg/kg, iv at 10 Hz frequency; format: functional; in short: as §2
[34] = system: Rattus norvegicus; assay: Antihypertensive activity in pithed rat assessed as change in sympathetic outflow activation-induced systemic pressor response at 15 mg/kg, iv at 5 Hz frequency; format: functional; in short: as §2
[35] = system: Rattus norvegicus; assay: Antihypertensive activity in pithed rat assessed as change in phenylephrine-induced systemic pressor response at 15 mg/kg, iv in presence of 2 mg/kg phenylephrine; format: functional; in short: as §1
[36] = system: Rattus norvegicus; assay: Antihypertensive activity in pithed rat assessed as change in phenylephrine-induced systemic pressor response at 15 mg/kg, iv in presence of 4 mg/kg phenylephrine; format: functional; in short: as §1

C[N+]1(C)CCNc2ccccc2C1.[I-]
Activity [1]: 39% | Activity [2]: -34% | Activity [3]: -46 mmHg | Activity [4]: -35% | Activity [5]: 44% | Activity [6]: -38% | Activity [7]: 23% | Activity [8]: 1% | Activity [9]: 74% | Activity [10]: 9% | Activity [11]: 10%

CCN1CC[N+](C)(CC)Cc2ccccc21.[I-] (centres undefined)
Activity [3]: -21 mmHg

C[N+]1(C)CCNc2ccc(Cl)cc2C1.[I-]
Activity [3]: -4 mmHg

COc1cc2c(cc1OC)NCC[N+](C)(C)C2.[I-]
Activity [3]: 2 mmHg

CC1CNc2ccccc2C[N+]1(C)C.[I-] (centres undefined)
Activity [3]: -4 mmHg

C[N+]1(C)CCn2c3c(c4cccc(c42)C1)CCCC3.[I-]
Activity [3]: 3 mmHg

N/C(CN1CCNc2ccccc2C1)=N\O
Activity [3]: -12 mmHg

N=C(N)NCCN1CCCCCCC1 [GUANETHIDINE]
Activity [12]: -100% | Activity [13]: -72% | Activity [14]: -100% | Activity [15]: 64% | Activity [16]: -65% | Activity [17]: 160% | Activity [18]: -94% | Activity [19]: -85% | Activity [20]: 105% | Activity [21]: 57%

N=C(N)N1CCNc2ccccc2C1.O=[N+]([O-])O
Activity [22]: -50% | Activity [23]: 5% | Activity [24]: -86% | Activity [25]: -58% | Activity [26]: -82% | Activity [27]: 8% | Activity [3]: -55 mmHg | Activity [28]: -100% | Activity [29]: 10% | Activity [30]: 3% | Activity [31]: -39%

N=C(N)N1CCN2CCc3cccc(c32)C1.O=[N+]([O-])O
Activity [3]: -12 mmHg

C[N+]1(C)CCN2CCc3cccc(c32)C1.[I-]
Activity [32]: -93% | Activity [12]: -42% | Activity [3]: -48 mmHg | Activity [14]: -40% | Activity [33]: -91% | Activity [34]: -87% | Activity [35]: 87% | Activity [17]: 68% | Activity [18]: -47% | Activity [20]: 18% | Activity [36]: 12%

CN1CC[N+](C)(C)Cc2ccccc21.[I-]
Activity [3]: -51 mmHg

N=C(N)N1CCn2c3c(c4cccc(c42)C1)CCCC3.O=[N+]([O-])O
Activity [3]: -8 mmHg

CN1CCN(C(=N)N)Cc2ccccc21.O=[N+]([O-])O
Activity [22]: -83% | Activity [1]: -5% | Activity [23]: -20% | Activity [25]: -82% | Activity [27]: -26% | Activity [3]: -60 mmHg | Activity [7]: -14% | Activity [8]: -57% | Activity [10]: -67% | Activity [31]: -83% | Activity [11]: -73%

N=C(N)N1CCNc2ccc(Cl)cc2C1.O=[N+]([O-])O
Activity [3]: -34 mmHg
